In ChEMBL document CHEMBL3244167, “Lysosomotropic agents. 1. Synthesis and cytotoxic action of lysosomotropic detergents” (J Med Chem, 1979):
Active and inactive are the calls of the source. The calls are words filed in the database; no cut-off is given here.

Experiments:
P815 [1] = test: Induction of cell death in mouse P815 cells assessed as [51Cr] release at 100 ug/ml at 5 hrs (reference value: 10%); assay type: functional
Mus musculus [2] = test: Toxicity in mouse at 500 mg/kg, ip after 10 days; assay type: organism-based; set-up: dose 500 mg/kg, route intraperitoneal; conditions: in vivo, 240 h
How it was run: (§1)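 Mice dosed ip; observed for 10 days.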

Mus musculus [3] = test: Toxicity in mouse at 250 mg/kg, ip after 10 days; assay type: organism-based; set-up: dose 250 mg/kg, route intraperitoneal; conditions: in vivo, 240 h
How it was run: as §1

[4] = Cytotoxicity against mouse peritoneal macrophages assessed as LDH release at 100 ug/ml after 24 hrs (reference value: 4 to 9 %); assay type: functional, Peritoneal macrophage cell
[5] = Cytotoxicity against mouse peritoneal macrophages assessed as […] at 0.75 mM after 24 hrs (reference value: 10 %); assay type: functional, Peritoneal macrophage cell
How it was run: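 Thioglycolate-stimulated mouse peritoneal macrophages, 2-4 × 10^6 cells/dish, in duplicate. Compound dosed from Me2SO solution at 1 µL/mL, final 0.750 mM; control Me2SO only. At 24 h, units of N-acetyl-β-D-glucosaminidase (lysosomal marker) and LDH (cytoplasmic marker) released into medium were measured, ±15%.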

P815 [6] = test: Induction of cell death in mouse P815 cells assessed as [51Cr] release at 50 ug/ml at 5 hrs; assay type: functional
P815 [7] = test: Induction of cell death in mouse P815 cells assessed as [51Cr] release at 1 ug/ml at 5 hrs; assay type: functional
P815 [8] = test: Induction of cell death in mouse P815 cells assessed as [51Cr] release at 3 ug/ml at 5 hrs; assay type: functional
P815 [9] = test: Induction of cell death in mouse P815 cells assessed as [51Cr] release at 9 ug/ml at 5 hrs; assay type: functional
P815 [10] = test: Induction of cell death in mouse P815 cells assessed as [51Cr] release at 27 ug/ml at 5 hrs; assay type: functional
[11] = tested on: Peritoneal macrophage cell; test: Induction of large vacuole formation in mouse peritoneal macrophages at 5 ug/ml; assay type: functional, cell-based
[12] = tested on: Peritoneal macrophage cell; test: Induction of cell death in mouse peritoneal macrophages at 25 ug/ml; assay type: functional, cell-based
[13] = Induction of cell lysis in ox RBC at 0.375 mM measured at 1 hr (reference value: 1.7 %); assay type: cell-based, Bos taurus, Erythrocyte; conditions: cattle, ox red blood cells; read-out: Activity
[14] = Induction of cell lysis in ox RBC at 0.375 mM measured at 4 hrs (reference value: 1.8 %); assay type: cell-based, Bos taurus, Erythrocyte; conditions: cattle, ox red blood cells; read-out: Activity
[15] = Induction of cell lysis in ox RBC at 0.188 mM measured at 4 hrs (reference value: 1.8 %); assay type: cell-based, Bos taurus, Erythrocyte; conditions: cattle, ox red blood cells; read-out: Activity
[16] = Induction of cell lysis in ox RBC at 0.188 mM measured at 1 hr (reference value: 1.7 %); assay type: cell-based, Bos taurus, Erythrocyte; conditions: cattle, ox red blood cells; read-out: Activity
[17] = Induction of cell lysis in rabbit RBC at 0.188 to 0.375 mM measured at 1 to 4 hrs; assay type: cell-based, Oryctolagus cuniculus; conditions: erythrocyte, 375 µM
Raji [18] = test: Cytotoxicity to human Raji cells; assay type: functional, cell-based
Raji [19] = test: Cytotoxicity to human Raji cells at 40 ug/ml after 3 days; assay type: functional, cell-based
HeLa = test: Cytotoxicity to human HeLa cells at 100 ug/ml after 24 hrs; assay type: functional, cell-based
WI-38 = test: Cytotoxicity to human W138 cells; assay type: functional, cell-based
RK13 = test: Cytotoxicity to rabbit RK13 cells; assay type: functional, cell-based; conditions: Oryctolagus cuniculus
MRC5 [20] = test: Cytotoxicity to human MRC5 cells; assay type: functional, cell-based
P815 [21] = test: Induction of cell death in mouse P815 cells assessed as [51Cr] release at 25 ug/ml at 5 hrs; assay type: functional
P815 [22] = test: Induction of cell death in mouse P815 cells assessed as [51Cr] release at 75 ug/ml at 5 hrs; assay type: functional
Raji [23] = test: Cytotoxicity to human Raji cells at 10 ug/ml after 3 days; assay type: functional, cell-based
MRC5 [24] = test: Cytotoxicity to human MRC5 cells at 10 ug/ml after 3 days; assay type: functional, cell-based
[25] = tested on: Peritoneal macrophage cell; test: Induction of large vacuole formation in mouse peritoneal macrophages at 10 to 25 ug/ml; assay type: functional, cell-based
[26] = tested on: Peritoneal macrophage cell; test: Induction of cell death in mouse peritoneal macrophages at 50 ug/ml; assay type: functional, cell-based

CCCCCCCCCCCCCc1ccccn1
pKa (physchem): 5.6

Cn1ccnc1 [1-METHYLIMIDAZOLE]
pKa (physchem): 7

CCCCCCCCCCCCNCC(F)F
Activity (P815 [1]): 45% | Activity (Mus musculus [2]): Toxic | Activity (Mus musculus [3]): Non-toxic | pKa (physchem): 7.5

CCCCCCCCCCNCC(F)(F)F
Activity [4]: 12% | Activity [5]: 32%

CCCCCCCCCCCCCCNCC(F)(F)F
Activity [4]: 5% | Activity [5]: 25%

CCCCCCCCCCCCCCCCCCNCC(F)(F)F
Activity [4]: 5% | pKa (physchem): 4.7

CCCCCNCC(F)(F)F
Activity [4]: 4% | Activity [5]: 14%

CCCCCCCCCCCCn1ccnc1
Activity (P815 [6]): 94% | Activity (P815 [7]): 10% | Activity (P815 [8]): 11% | Activity (P815 [9]): 11% | Activity (P815 [10]): 93%

CCCNCC(F)(F)F
Activity [4]: 10%

CCCCCCCCCCCCNCC(F)(F)F
Activity [4]: 10% | Activity [5]: 27% | Activity [11]: Active | Activity [12]: Active | Activity (P815 [1]): 21% | hemolysis at 1 h, 375 µM [13]: 5.2% | hemolysis at 4 h, 375 µM [14]: 6.5% | hemolysis at 4 h, 188 µM [15]: 7.3% | hemolysis at 1 h, 188 µM [16]: 4.2% | Activity [17]: Non-toxic | Activity (Raji [18]): Active | Activity (Raji [19]): Active | Activity (HeLa): Active | Activity (WI-38): Active | Activity (RK13): Active | Activity (MRC5 [20]): Active | Activity (Mus musculus [2]): Non-toxic | pKa (physchem): 5.5

CNCC(F)(F)F
pKa (physchem): 6

CCCCCCCCCCCCCCCCNCC(F)(F)F
Activity [4]: 63% | pKa (physchem): 5.2

CCCCCCCCCCCCN1CCOCC1
Activity (P815 [1]): 85% | Activity (P815 [21]): 13% | Activity (P815 [6]): 14% | Activity (P815 [22]): 15% | Activity (Raji [23]): Active | Activity (MRC5 [24]): Active | pKa (physchem): 7.6

CCCCCCCCCn1ccnc1
pKa (physchem): 6.6

Cc1ccncc1
pKa (physchem): 6

CCCCCCCCCCCCN [DODECYLAMINE]
hemolysis at 1 h, 375 µM [13]: 100% | hemolysis at 4 h, 375 µM [14]: 100% | hemolysis at 4 h, 188 µM [15]: 100% | hemolysis at 1 h, 188 µM [16]: 100%

CCCCCCCCCCCCCc1ccncc1
Activity [25]: Active | Activity [26]: Active | Activity (P815 [1]): 10% | Activity (Raji [18]): Active | Activity (Raji [19]): Active | Activity (WI-38): Active | Activity (RK13): Active | Activity (MRC5 [20]): Active | Activity (Mus musculus [2]): Non-toxic | pKa (physchem): 5.9

CCCCCCCCNCC(F)(F)F
Activity [4]: 7% | Activity [5]: 19% | pKa (physchem): 5.9
